Test results reported in ChEMBL document CHEMBL1152658, “Antioxidant activity of benzoxazolinonic and benzothiazolinonic derivatives in the LDL oxidation model” (2009).
Calls of active or inactive are those of the source. No cut-off for these calls is given here.

Legend:
[1] = Inhibition of CuSO4-induced human LDL oxidation assessed as ratio of length of lag phase of conjugated diene formation in presence of compound to untreated control at 100 uM measured every 10 mins for 8 hrs by spectrophotometry; type: functional
Outline: (§1)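 Human LDL taken from fasting normolipidemic volunteers by sequential NaBr density ultracentrifugation (1.019–1.063 g/mL), protein measured by Peterson method. Oxidation started with 16.6 µM CuSO4 or 2 mM AAPH, compound at 1–100 µM. Conjugated dienes read at 234 nm every 10 min for 8 h at 30 °C. R = lag phase with compound / lag phase without compound.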

[2] = Inhibition of CuSO4-induced human LDL oxidation assessed as ratio of length of lag phase of conjugated diene formation in presence of compound to untreated control at 10 uM measured every 10 mins for 8 hrs by spectrophotometry; type: functional; outline: as §1
[3] = Inhibition of CuSO4-induced human LDL oxidation assessed as ratio of length of lag phase of conjugated diene formation in presence of compound to untreated control at 5 uM measured every 10 mins for 8 hrs by spectrophotometry; type: functional; outline: as §1
[4] = Inhibition of CuSO4-induced human LDL oxidation assessed as length of lag phase of conjugated diene formation measured every 10 mins for 8 hrs by spectrophotometry; type: functional
Outline: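 Human LDL (NaBr density ultracentrifugation, 1.019–1.063 g/mL) oxidized with 16.6 µM CuSO4 at 30 °C. Diene conjugation followed at 234 nm every 10 min for 8 h. Lag-phase length taken from the kinetic curves.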

[5] = tested on: BAEC; experiment: Cytoprotective activity against LDL-induced cytotoxicity in BAEC assessed as decrease in LDH release at 10 uM treated for 24 hrs before LDL challenge measured after 16 hrs by spectrometry; type: functional; conditions: Bos taurus
Outline: (§2)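 BAECs (primary, bovine aorta) in DMEM with 10% newborn calf serum, glutamine, penicillin. Pretreated 24 h with drug in methanol (final 10 µM), then 16 h at 37 °C with drug plus native LDL or mO-LDL at 100 µg/mL (mO-LDL from LDL incubated at 30 °C without oxidant). Medium LDH read spectrometrically by NAD reduction, expressed as % of total LDH released by 0.1% Triton X-100; mean (SD) of two incubations in triplicate.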

[6] = tested on: BAEC; experiment: Cytoprotective activity against minimally oxidized LDL-induced cytotoxicity in BAEC assessed as decrease in number of detached and shrunk cells at 10 uM treated for 24 hrs before mO-LDL challenge measured after 16 hrs by spectrometry; type: functional, cell-based; conditions: Bos taurus
Outline: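 BAECs pretreated 24 h with drug (final 10 µM in methanol), then exposed 16 h at 37 °C to mO-LDL (100 µg protein/mL, air-oxidized LDL) with drug. Cells examined for morphology: contraction, cytoplasmic ramification, rounding and detachment from wells.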

[7] = Cytoprotective activity against minimally oxidized LDL-induced cytotoxicity in BAEC assessed as cell vitality at 10 uM treated for 24 hrs before mO-LDL challenge measured after 16 hrs by MTT assay; type: functional, Bos taurus
Outline: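 Primary bovine aortic endothelial cells grown in DMEM with 10% newborn calf serum, glutamine and penicillin. Pretreated 24 h with drug in methanol, then 16 h at 37 °C with air-oxidized LDL (100 µg protein/mL, made by incubating LDL at 30 °C without CuSO4 or AAPH) plus drug (final 10 µM). MTT (5 mg solution in PBS) added for 5 h. Formazan dissolved in dimethylformamide, A590 read, expressed as % of control wells.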

[8] = Inhibition of AAPH-induced human LDL oxidation assessed as ratio of length of lag phase of conjugated diene formation in presence of compound to untreated control at 5 uM measured every 10 mins for 8 hrs by spectrophotometry; type: functional; outline: as §1
[9] = Cytoprotective activity against minimally oxidized LDL-induced cytotoxicity in BAEC assessed as LDH release at 10 uM treated for 24 hrs before mO-LDL challenge measured after 16 hrs by spectrometry; type: functional, Bos taurus; outline: as §2

CCCN1CCc2cc3oc(=O)n(C)c3cc2C1c1cccc(OC)c1 (stereo not given)
Ratio [1]: > 5 | Ratio [2]: 3.3 | Ratio [3]: 1.5 | Activity [4]: Dose-dependent effect | Activity [5]: inactive | Activity [6]: Active | Activity [7]: 90%

CCCN1CCc2cc3oc(=O)n(C)c3cc2C1c1cccc(O)c1 (stereo not given)
Ratio [1]: > 5 | Ratio [2]: > 5 | Ratio [3]: 2.5 | Ratio [8]: 2.4 | Activity [4]: Dose-dependent effect | Activity [9]: 13.5% | Activity [5]: inactive | Activity [6]: Active | Activity [7]: 90%

CCCN1CCc2cc3sc(=O)n(C)c3cc2C1c1cccc(OC)c1 (stereo not given)
Ratio [1]: > 5 | Ratio [2]: > 5 | Ratio [3]: 2.1 | Ratio [8]: 1.9 | Activity [4]: Dose-dependent effect | Activity [9]: 14.6% | Activity [5]: inactive | Activity [6]: Active | Activity [7]: 90%

COc1cccc(C2NCCc3cc4sc(=O)n(C)c4cc32)c1 (stereo not given)
Ratio [1]: > 5 | Ratio [2]: > 5 | Ratio [3]: 2.1 | Ratio [8]: 2 | Activity [4]: Dose-dependent effect | Activity [9]: 14.5% | Activity [5]: inactive | Activity [6]: Active | Activity [7]: 90%

COc1ccc2[nH]cc(CCNC(C)=O)c2c1 [MELATONIN]
Ratio [1]: 1.5 | Activity [4]: Dose-dependent effect | Activity [5]: inactive | Activity [6]: Active | Activity [7]: 90%

CCCCCCCCCN1CCc2cc3oc(=O)n(C)c3cc2C1c1cccc(OC)c1 (stereo not given)
Ratio [1]: > 5 | Ratio [2]: 3.8 | Ratio [3]: 1.7 | Activity [4]: Dose-dependent effect | Activity [5]: inactive | Activity [6]: Active | Activity [7]: 90%

CCCN1CCc2cc(O)c(NC)cc2C1c1cccc(OC)c1 (stereo not given)
Ratio [1]: > 5 | Ratio [2]: > 5 | Ratio [3]: 3.2 | Ratio [8]: 3.3 | Activity [4]: Dose-dependent effect | Activity [9]: 13.2% | Activity [5]: inactive | Activity [6]: Active | Activity [7]: 90%

COc1cccc(C2NCCc3cc4oc(=O)n(C)c4cc32)c1 (stereo not given)
Ratio [1]: > 5 | Ratio [2]: 1.8 | Ratio [3]: 1 | Activity [4]: Dose-dependent effect | Activity [5]: inactive | Activity [6]: Active | Activity [7]: 90%

CCCN1CCc2c([nH]c3ccc(CC)cc23)C1c1cccc(OC)c1.Cl (stereo not given)
Ratio [1]: > 5 | Ratio [2]: > 5 | Ratio [3]: 1.6 | Ratio [8]: 1.5 | Activity [4]: Dose-dependent effect | Activity [9]: 15.32% | Activity [5]: inactive | Activity [6]: Active | Activity [7]: 90%

COc1cccc(C2=NCCc3cc4sc(=O)n(C)c4cc32)c1
Ratio [1]: > 5 | Ratio [2]: > 5 | Ratio [3]: 2.5 | Ratio [8]: 2.5 | Activity [4]: Dose-dependent effect | Activity [9]: 14.12% | Activity [5]: inactive | Activity [6]: Active | Activity [7]: 90%

CCCN1CCc2cc(O)c(NC)cc2C1c1cccc(O)c1 (stereo not given)
Activity [9]: 14.1% | Activity [5]: inactive | Activity [6]: Active | Activity [7]: 90%

COc1ccc2[nH]c(=O)oc2c1 [COIXOL]
Ratio [1]: 1.5 | Activity [4]: Dose-dependent effect | Activity [5]: inactive | Activity [7]: 90%

COc1cccc(C2=NCCc3cc4oc(=O)n(C)c4cc32)c1
Ratio [1]: > 5 | Ratio [2]: 1.8 | Ratio [3]: 1 | Activity [4]: Dose-dependent effect | Activity [5]: inactive | Activity [6]: Active | Activity [7]: 90%
